Legend:
[1] = tested on: Protocadherin-15 (Homo sapiens), Q96QU1 [R3X]; experiment: Suppression of human PCDH15 R3X mutation at 160 ug/ml
In short: (§1)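 In vitro transcription-translation of a reporter plasmid carrying the PCDH15 R3X nonsense mutation (premature UGA C stop), with [35S]methionine and a range of drug concentrations. Products were resolved by SDS-PAGE and quantified by PhosphorImager. Suppression is the 35-kDa product as a share of total (35 + 25 kDa) protein. Translation level is total protein at each concentration relative to the drug-free reaction. Values are means of ≥3 independent experiments; sulfate salts were tested.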

[2] = tested on: Protocadherin-15 (Homo sapiens), Q96QU1 [R3X]; experiment: Effect on human PCDH15 R3X mutation translation level at 160 ug/ml; in short: as §1
Escherichia coli [3] = experiment: Antibacterial activity against Escherichia coli ATCC 25922 at 160 ug/ml; format: functional
Bacillus subtilis [4] = experiment: Antibacterial activity against Bacillus subtilis ATCC 6633 at 160 ug/ml; format: functional
[5] = tested on: Protocadherin-15 (Homo sapiens), Q96QU1 [R3X]; experiment: Suppression of human PCDH15 R3X mutation at 30 ug/ml; in short: as §1
Target sequence in this assay (Q96QU1 other isoform, or with tags, fused parts or gaps): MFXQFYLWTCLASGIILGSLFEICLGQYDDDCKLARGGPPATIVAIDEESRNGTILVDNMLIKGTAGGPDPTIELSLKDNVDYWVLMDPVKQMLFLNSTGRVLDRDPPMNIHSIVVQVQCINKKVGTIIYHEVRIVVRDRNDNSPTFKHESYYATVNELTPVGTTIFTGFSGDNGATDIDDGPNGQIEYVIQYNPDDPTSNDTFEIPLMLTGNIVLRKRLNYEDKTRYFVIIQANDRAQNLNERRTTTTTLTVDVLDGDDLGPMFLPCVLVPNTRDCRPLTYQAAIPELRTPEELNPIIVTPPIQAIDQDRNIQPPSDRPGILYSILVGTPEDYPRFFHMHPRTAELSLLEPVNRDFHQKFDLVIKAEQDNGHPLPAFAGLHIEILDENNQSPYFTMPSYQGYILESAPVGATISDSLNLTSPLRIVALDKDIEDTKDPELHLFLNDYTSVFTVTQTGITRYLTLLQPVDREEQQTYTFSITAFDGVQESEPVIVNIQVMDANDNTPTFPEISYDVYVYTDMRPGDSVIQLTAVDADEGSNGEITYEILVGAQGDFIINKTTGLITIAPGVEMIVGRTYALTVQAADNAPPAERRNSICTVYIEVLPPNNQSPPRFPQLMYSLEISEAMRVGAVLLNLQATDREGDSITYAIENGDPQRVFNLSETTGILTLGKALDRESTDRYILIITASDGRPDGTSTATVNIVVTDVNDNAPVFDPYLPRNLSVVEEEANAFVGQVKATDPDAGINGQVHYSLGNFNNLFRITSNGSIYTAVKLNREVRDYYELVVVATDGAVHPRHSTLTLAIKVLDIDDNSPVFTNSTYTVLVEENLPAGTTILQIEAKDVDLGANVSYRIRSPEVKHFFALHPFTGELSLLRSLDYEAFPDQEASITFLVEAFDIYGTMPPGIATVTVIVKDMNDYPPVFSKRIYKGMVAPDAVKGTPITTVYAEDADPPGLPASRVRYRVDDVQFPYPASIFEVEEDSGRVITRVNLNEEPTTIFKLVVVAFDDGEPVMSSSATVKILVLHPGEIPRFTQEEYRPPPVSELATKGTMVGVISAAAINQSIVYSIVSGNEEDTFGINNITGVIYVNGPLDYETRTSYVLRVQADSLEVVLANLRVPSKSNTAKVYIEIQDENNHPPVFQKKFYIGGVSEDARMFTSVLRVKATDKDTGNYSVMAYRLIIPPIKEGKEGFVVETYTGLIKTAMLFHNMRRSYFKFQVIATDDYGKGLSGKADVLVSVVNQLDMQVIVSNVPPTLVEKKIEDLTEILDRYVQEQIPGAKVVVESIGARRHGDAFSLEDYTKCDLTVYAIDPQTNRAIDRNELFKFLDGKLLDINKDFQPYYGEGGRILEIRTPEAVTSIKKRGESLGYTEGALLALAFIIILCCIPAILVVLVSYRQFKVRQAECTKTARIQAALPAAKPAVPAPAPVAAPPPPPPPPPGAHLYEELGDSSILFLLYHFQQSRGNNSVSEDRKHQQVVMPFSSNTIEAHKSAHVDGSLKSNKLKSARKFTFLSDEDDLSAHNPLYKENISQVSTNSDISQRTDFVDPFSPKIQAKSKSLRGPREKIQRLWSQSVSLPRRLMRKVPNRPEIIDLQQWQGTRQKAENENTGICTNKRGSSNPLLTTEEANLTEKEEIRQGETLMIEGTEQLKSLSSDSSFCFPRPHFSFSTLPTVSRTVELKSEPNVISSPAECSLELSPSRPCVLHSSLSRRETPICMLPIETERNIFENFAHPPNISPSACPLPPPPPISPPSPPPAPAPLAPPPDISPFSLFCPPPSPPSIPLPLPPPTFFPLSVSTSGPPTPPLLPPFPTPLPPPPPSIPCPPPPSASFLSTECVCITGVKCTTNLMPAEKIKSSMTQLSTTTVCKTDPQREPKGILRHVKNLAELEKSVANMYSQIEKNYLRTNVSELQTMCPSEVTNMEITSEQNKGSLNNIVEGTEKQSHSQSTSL

Escherichia coli [6] = experiment: Antibacterial activity against Escherichia coli ATCC 25922 at 30 ug/ml; format: functional, organism-based
Bacillus subtilis [7] = experiment: Antibacterial activity against Bacillus subtilis ATCC 6633 at 30 ug/ml; format: functional, organism-based
[8] = tested on: Protocadherin-15 (Homo sapiens), Q96QU1 [R3X]; experiment: Effect on human PCDH15 R3X mutation translation level at 30 ug/ml; in short: as §1
Target sequence in this assay (Q96QU1 other isoform, or with tags, fused parts or gaps): as above

[9] = tested on: Protocadherin-15 (Homo sapiens), Q96QU1 [R3X]; experiment: Suppression of human PCDH15 R3X mutation at 80 ug/ml; in short: as §1
[10] = tested on: Protocadherin-15 (Homo sapiens), Q96QU1 [R3X]; experiment: Effect on human PCDH15 R3X mutation translation level at 80 ug/ml; in short: as §1
Escherichia coli [11] = experiment: Antibacterial activity against Escherichia coli ATCC 25922 at 80 ug/ml; format: functional
Bacillus subtilis [12] = experiment: Antibacterial activity against Bacillus subtilis ATCC 6633 at 80 ug/ml; format: functional
[13] = tested on: Protocadherin-15 (Homo sapiens), Q96QU1 [R3X]; experiment: Suppression of human PCDH15 R3X mutation at 40 ug/ml
In short: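 The PCDH15 R3X (UGA C) reporter is coupled-transcribed and translated in vitro in the presence of [35S]methionine, then run on SDS–PAGE with PhosphorImager quantification. Suppression is the fraction of the 35-kDa read-through product out of total protein (35-kDa plus 25-kDa truncated product). Values are averages of at least three independent experiments.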

[14] = tested on: Protocadherin-15 (Homo sapiens), Q96QU1 [R3X]; experiment: Effect on human PCDH15 R3X mutation translation level at 40 ug/ml
In short: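 Reporter plasmid carrying the PCDH15 R3X nonsense mutation (premature UGA C stop codon) is transcribed and translated in vitro with [35S]methionine and drug added. Products are resolved by SDS–PAGE and quantified by PhosphorImager. Translation level is total protein (35 + 25 kDa) at each drug concentration relative to total protein without drug. Values are means of at least three independent experiments.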

Escherichia coli [15] = experiment: Antibacterial activity against Escherichia coli ATCC 25922 at 40 ug/ml; format: functional
Bacillus subtilis [16] = experiment: Antibacterial activity against Bacillus subtilis ATCC 6633 at 40 ug/ml; format: functional

Molecule	Activity [9] [%]	Activity [10] [%]	MIC (Escherichia coli [11]) [µg/mL]	MIC (Bacillus subtilis [12]) [µg/mL]	other results
N[C@H]1[C@@H](O[C@H]2[C@H](O)[C@@H](O)[C@H](N)C[C@@H]2N)O[C@H](CO)[C@@H](O)[C@@H]1O[C@@H]1O[C@H](CO)[C@@H](O)[C@H]1O.O=S(=O)(O)O	–	–	–	–	Activity [1]: < 1%; Activity [2]: 82%; MIC (Escherichia coli [3]): > 512 µg/mL; MIC (Bacillus subtilis [4]): > 512 µg/mL
GENTAMICIN SULFATE	–	–	–	–	Activity [5]: 49%; MIC (Escherichia coli [6]): 4 µg/mL; MIC (Bacillus subtilis [7]): < 0.5 µg/mL; Activity [8]: 40%
NC[C@@H]1O[C@H](O[C@H]2[C@@H](O)[C@H](O[C@@H]3[C@@H](O)[C@H](N)C[C@H](N)[C@H]3O[C@H]3O[C@H](CO)[C@@H](O)[C@H](O)[C@H]3N)O[C@@H]2CO)[C@H](N)[C@@H](O)[C@@H]1O.O=S(=O)(O)O [PAROMOMYCIN SULFATE]	6.2	74	512	128	Activity [13]: 49%; Activity [14]: 40%; MIC (Escherichia coli [15]): 12 µg/mL; MIC (Bacillus subtilis [16]): 8 µg/mL
N[C@H]1[C@@H](O[C@H]2[C@H](O[C@@H]3O[C@H](CO)[C@@H](O)[C@H]3O)[C@@H](O)[C@H](N)C[C@@H]2N)O[C@H](CO)[C@@H](O)[C@@H]1O.O=S(=O)(O)O	1.3	100	256	64	–
NC[C@H]1O[C@@H](O[C@@H]2[C@@H](N)[C@@H](O[C@H]3[C@H](O)[C@@H](O)[C@H](N)C[C@@H]3N)O[C@H](CO)[C@H]2O)[C@H](O)[C@@H]1O.O=S(=O)(O)O	2.9	98	192	48	–
NC[C@@H]1O[C@H](O[C@@H]2[C@@H](O)[C@H](O[C@H]3O[C@H](CO)[C@@H](O)[C@H](O)[C@H]3N)[C@@H](N)C[C@H]2N)[C@@H](O)[C@H]1O.O=S(=O)(O)O	4.4	75	> 512	192	–
N[C@H]1[C@@H](O[C@H]2[C@H](O)[C@@H](O)[C@H](N)C[C@@H]2N)O[C@H](CO)[C@@H](O)[C@H]1N.O=S(=O)(O)O	2	71	192	48	–
N[C@H]1[C@@H](O[C@H]2[C@H](O)[C@@H](O[C@H]3O[C@@H](CO)[C@H](O)[C@@H]3O)[C@H](N)C[C@@H]2N)O[C@H](CO)[C@@H](O)[C@@H]1O.O=S(=O)(O)O	1.5	74	256	96	–
NC[C@H]1O[C@@H](O[C@@H]2[C@@H](O)[C@H](N)C[C@H](N)[C@H]2O[C@H]2O[C@H](CO)[C@@H](O)[C@H](O)[C@H]2N)[C@H](O)[C@@H]1O.O=S(=O)(O)O	21	72	> 512	48	–
N[C@H]1[C@@H](O[C@H]2[C@H](O)[C@@H](O)[C@H](N)C[C@@H]2N)O[C@H](CO)[C@@H](O)[C@@H]1OCO[C@@H]1[C@@H](N)[C@@H](O[C@H]2[C@H](O)[C@@H](O)[C@H](N)C[C@@H]2N)O[C@H](CO)[C@H]1O.O=S(=O)(O)O	< 1	22	96	48	–
N[C@H]1[C@@H](O[C@H]2[C@H](O)[C@@H](O)[C@H](N)C[C@@H]2N)O[C@H](CO)[C@@H](O)[C@@H]1O.O=S(=O)(O)O [PAROMAMINE SULFATE]	6.2	74	512	128	–

— ChEMBL document CHEMBL1146146, “Redesign of aminoglycosides for treatment of human genetic diseases caused by premature stop mutations” (2006)
